The record followed here is ChEMBL document CHEMBL4229344 (Eur J Med Chem, 2018).

The target of data set [1] is Activin receptor type-1 (Homo sapiens) (UniProt Q04771). As to the kind of experiment: Binding affinity to wild-type human ACVR1 (C188 to C509 residues) expressed in bacterial expression system assessed as residual binding level at 1 uM by Kinomescan method relative to control. A digest of the protocol: (§1)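 Single-concentration (1 μM) competition-binding screen run by KINOMEscan against a panel of 468 purified kinases and mutants. The read-out is the relative binding activity of the test compound to each kinase.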

Data set [2] addresses Peripheral plasma membrane protein CASK (Homo sapiens) (UniProt O14936). As to the kind of experiment: Binding affinity to wild-type human partial length CASK (M1 to H315 residues) expressed in mammalian expression system assessed as residual binding level at 1 uM by Kinomescan method relative to control. The method, boiled down: (§2)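 Kinome-wide competition binding screen against a panel of 468 purified kinases/mutants, with the test compound at a single concentration of 1 μM. Read-out is the relative binding activity of each kinase in the presence of compound.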

Data set [3] addresses Cyclin-dependent kinase 7 (Homo sapiens) (UniProt P50613). As to the kind of experiment: Binding affinity to wild-type human full length CDK7 (M1 to L344 residues) expressed in mammalian expression system assessed as residual binding level at 1 uM by Kinomescan method relative to control. The method, boiled down:
(§3)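 KINOMEscan competition binding against 468 purified kinases/mutants, test compound at 1 µM; residual binding relative to control.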

The target in data set [4] is Tyrosine-protein kinase CSK (Homo sapiens) (UniProt P41240). As to the kind of experiment: Binding affinity to wild-type human full length CSK (M1 to L450 residues) expressed in bacterial expression system assessed as residual binding level at 1 uM by Kinomescan method relative to control. A digest of the protocol:
as §3

Data set [5] concerns the target Casein kinase I isoform gamma-1 (Homo sapiens) (UniProt Q9HCP0). As to the kind of experiment: Binding affinity to wild-type human partial length CSNK1G1 (T15 to S353 residues) expressed in bacterial expression system assessed as residual binding level at 1 uM by Kinomescan method relative to control.
Data set [6] addresses Epidermal growth factor receptor (Homo sapiens) (UniProt P00533). As to the kind of experiment: Binding affinity to human partial length EGFR E746-A750del mutant expressed in bacterial expression system assessed as residual binding level at 1 uM by Kinomescan method relative to control. The method, boiled down: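 Kinome-wide single-concentration binding screen (KINOMEscan) at 1 μM against a panel of 468 purified kinases and mutants. Read-out is relative binding of each kinase compared with control. Selectivity across the panel was summarised as an S(10) score.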

The target in data set [7] is Ephrin type-A receptor 2 (Homo sapiens) (UniProt P29317). As to the kind of experiment: Binding affinity to wild-type human partial length EPHA2 (T593 to V891 residues) expressed in bacterial expression system assessed as residual binding level at 1 uM by Kinomescan method relative to control.
Data set [8] addresses Mitogen-activated protein kinase 3 (Homo sapiens) (UniProt P27361). As to the kind of experiment: Binding affinity to wild-type human full length ERK1 (M1 to P379 residues) expressed in bacterial expression system assessed as residual binding level at 1 uM by Kinomescan method relative to control. A digest of the protocol:
as §1

Data set [9] has as its target Hormonally up-regulated neu tumor-associated kinase (Homo sapiens) (UniProt P57058). As to the kind of experiment: Binding affinity to wild-type human partial length HUNK (A31 to K354 residues) expressed in bacterial expression system assessed as residual binding level at 1 uM by Kinomescan method relative to control.
Data set [10] has as its target Insulin receptor-related protein (Homo sapiens) (UniProt P14616). As to the kind of experiment: Binding affinity to wild-type human partial length INSRR (R950 to E1278 residues) expressed in bacterial expression system assessed as residual binding level at 1 uM by Kinomescan method relative to control.
The target of data set [11] is Mitogen-activated protein kinase kinase kinase 15 (Homo sapiens) (UniProt Q6ZN16). As to the kind of experiment: Binding affinity to wild-type human partial length MAP3K15 (T625 to L932 residues) expressed in mammalian expression system assessed as residual binding level at 1 uM by Kinomescan method relative to control.
Data set [12] deals with Serine/threonine-protein kinase 38-like (Homo sapiens) (UniProt Q9Y2H1). As to the kind of experiment: Binding affinity to wild-type human partial length NDR2 (N34 to E447 residues) expressed in bacterial expression system assessed as residual binding level at 1 uM by Kinomescan method relative to control. The method, boiled down:
as §2

In data set [13] the target is Mitogen-activated protein kinase 14 (Homo sapiens) (UniProt Q16539). As to the kind of experiment: Binding affinity to wild-type human full length p38-alpha (M1 to S360 residues) expressed in bacterial expression system assessed as residual binding level at 1 uM by Kinomescan method relative to control. The method, boiled down:
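Single-concentration KINOMEscan (DiscoverX) binding screen at 1 μM against a panel of 468 purified kinases and mutants. The read-out is binding relative to control.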

The target of data set [14] is RAF proto-oncogene serine/threonine-protein kinase (Homo sapiens) (UniProt P04049). As to the kind of experiment: Binding affinity to wild-type human partial length RAF1 (I330 to T640 residues) expressed in bacterial expression system assessed as residual binding level at 1 uM by Kinomescan method relative to control.
Data set [15] concerns the target Ribosomal protein S6 kinase alpha-5 (Homo sapiens) (UniProt O75582). As to the kind of experiment: Binding affinity to wild-type human partial length N-terminal RPS6KA5 kinase domain 1 expressed in bacterial expression system assessed as residual binding level at 1 uM by Kinomescan method relative to control.
Data set [16] deals with SRSF protein kinase 3 (Homo sapiens) (UniProt Q9UPE1). As to the kind of experiment: Binding affinity to wild-type human partial length SRPK3 (P41 to P567 residues) expressed in bacterial expression system assessed as residual binding level at 1 uM by Kinomescan method relative to control.
The species named for data set [17] is Homo sapiens. As to the kind of experiment: Selectivity index, ratio of IC50 for PDGFRbeta (unknown origin) by ADP-Glo kinase assay to IC50 for PDGFRalpha (unknown origin) by ADP-Glo kinase assay. (ADP-Glo first removes unused ATP, then detects ADP through luciferase.)
Data set [18] is described as follows: Half life in Sprague-Dawley rat at 1 mg/kg, iv. In kind it is ADME, organism-based. The following applies: in vivo.
A short description of data set [19]: Tmax in Sprague-Dawley rat at 1 mg/kg, iv. In kind it is ADME, organism-based. As to conditions: in vivo. A digest of the protocol: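 Male Sprague-Dawley rats, 6–8 weeks old and fasted overnight, dosed IV at 1 mg/kg or PO at 10 mg/kg. Formulation was 5% DMSO/40% PEG400/55% saline (1 mg/mL). Jugular blood collected on heparin from 1 min to 8 h (IV) or 5 min to 24 h (PO). Plasma separated by centrifugation at 2–8 °C and stored at −80 °C.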

Data set [20] deals with EOL1. As to the kind of experiment: Antitumor activity against human EOL-1 cells xenografted in nu/nu mouse assessed as tumor growth inhibition at 25 mg/kg/day, ip. In kind it is functional. As to conditions: read-out: TGI. The method, boiled down: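 Female nu/nu mice (6 weeks) given subcutaneous right-flank injection of 5 million EOL-1 cells in PBS/Matrigel 1:1. At 200–400 mm3 tumors, randomized to groups of 6 and dosed daily i.p. for 14 days at 25, 50 or 100 mg/kg/d in 0.5% methylcellulose/0.4% Tween80. Tumor volume = W²×L/2, measured daily.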
For orientation: Xenograft models place foreign cells or tissue in a host animal.

Data set [21] has as its system EOL1. As to the kind of experiment: Antitumor activity against human EOL-1 cells engrafted in ip dosed NOD-SCID mouse assessed as increase in mouse survival administered 3 weeks post cell inoculation. In kind it is functional, organism-based. The method, boiled down: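 Daily i.p. dosing started 3 weeks after inoculation at 7.5, 15 or 30 mg/kg/day. Mice monitored daily and euthanized when moribund or at hind-limb paralysis. Bone marrow cells, after red-cell lysis, stained with PE anti-HLA-ABC and counted by flow cytometry.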

SRSF protein kinase 3 (Homo sapiens), sequence (Q9UPE1 whole entry, the tested form may be a part): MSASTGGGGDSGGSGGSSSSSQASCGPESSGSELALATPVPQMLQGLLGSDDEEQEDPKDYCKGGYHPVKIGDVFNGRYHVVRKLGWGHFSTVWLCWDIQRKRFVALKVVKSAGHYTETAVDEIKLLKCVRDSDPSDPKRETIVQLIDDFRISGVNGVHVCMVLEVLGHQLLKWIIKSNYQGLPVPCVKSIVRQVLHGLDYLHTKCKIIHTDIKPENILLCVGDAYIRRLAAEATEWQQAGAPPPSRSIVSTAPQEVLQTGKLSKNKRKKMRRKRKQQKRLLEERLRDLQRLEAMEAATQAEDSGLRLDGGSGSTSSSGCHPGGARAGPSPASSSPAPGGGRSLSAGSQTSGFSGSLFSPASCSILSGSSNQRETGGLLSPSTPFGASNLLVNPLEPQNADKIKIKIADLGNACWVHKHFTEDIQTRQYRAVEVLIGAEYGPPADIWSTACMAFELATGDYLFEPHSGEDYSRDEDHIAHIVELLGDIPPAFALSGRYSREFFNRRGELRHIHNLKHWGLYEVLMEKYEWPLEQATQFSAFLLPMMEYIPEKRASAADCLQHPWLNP
Epidermal growth factor receptor (Homo sapiens), sequence (P00533 whole entry): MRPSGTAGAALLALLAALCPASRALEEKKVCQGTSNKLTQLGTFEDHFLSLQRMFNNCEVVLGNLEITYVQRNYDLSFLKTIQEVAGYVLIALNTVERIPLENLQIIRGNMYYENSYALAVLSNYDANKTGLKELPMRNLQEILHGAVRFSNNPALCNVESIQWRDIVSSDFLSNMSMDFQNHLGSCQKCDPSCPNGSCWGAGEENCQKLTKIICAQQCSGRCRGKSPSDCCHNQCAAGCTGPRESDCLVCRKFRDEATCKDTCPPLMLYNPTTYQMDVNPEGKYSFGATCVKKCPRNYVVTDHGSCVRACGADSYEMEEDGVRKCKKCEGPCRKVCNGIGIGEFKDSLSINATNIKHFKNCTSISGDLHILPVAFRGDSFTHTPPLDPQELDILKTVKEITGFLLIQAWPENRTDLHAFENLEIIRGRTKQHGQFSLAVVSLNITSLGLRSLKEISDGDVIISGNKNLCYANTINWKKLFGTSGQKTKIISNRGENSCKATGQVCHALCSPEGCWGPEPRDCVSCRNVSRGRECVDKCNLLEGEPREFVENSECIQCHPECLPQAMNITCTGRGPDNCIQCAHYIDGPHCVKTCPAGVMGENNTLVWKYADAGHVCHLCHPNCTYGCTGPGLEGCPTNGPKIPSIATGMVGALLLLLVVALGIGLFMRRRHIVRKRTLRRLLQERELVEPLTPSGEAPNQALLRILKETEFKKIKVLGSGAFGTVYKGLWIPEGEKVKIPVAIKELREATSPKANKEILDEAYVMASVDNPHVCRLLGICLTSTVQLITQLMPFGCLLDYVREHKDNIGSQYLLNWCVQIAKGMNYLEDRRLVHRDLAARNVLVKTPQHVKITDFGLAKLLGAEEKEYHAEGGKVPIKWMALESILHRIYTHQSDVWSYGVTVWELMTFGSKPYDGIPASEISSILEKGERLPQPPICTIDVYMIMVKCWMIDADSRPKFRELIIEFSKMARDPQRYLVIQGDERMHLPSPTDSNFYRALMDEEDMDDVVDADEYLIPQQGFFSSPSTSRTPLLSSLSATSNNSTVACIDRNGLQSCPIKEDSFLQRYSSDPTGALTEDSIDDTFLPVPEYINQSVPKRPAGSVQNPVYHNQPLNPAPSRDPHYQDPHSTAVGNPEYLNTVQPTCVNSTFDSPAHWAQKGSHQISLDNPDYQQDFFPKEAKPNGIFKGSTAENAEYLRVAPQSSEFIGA
RAF proto-oncogene serine/threonine-protein kinase (Homo sapiens), sequence (P04049 whole entry, the tested form may be a part): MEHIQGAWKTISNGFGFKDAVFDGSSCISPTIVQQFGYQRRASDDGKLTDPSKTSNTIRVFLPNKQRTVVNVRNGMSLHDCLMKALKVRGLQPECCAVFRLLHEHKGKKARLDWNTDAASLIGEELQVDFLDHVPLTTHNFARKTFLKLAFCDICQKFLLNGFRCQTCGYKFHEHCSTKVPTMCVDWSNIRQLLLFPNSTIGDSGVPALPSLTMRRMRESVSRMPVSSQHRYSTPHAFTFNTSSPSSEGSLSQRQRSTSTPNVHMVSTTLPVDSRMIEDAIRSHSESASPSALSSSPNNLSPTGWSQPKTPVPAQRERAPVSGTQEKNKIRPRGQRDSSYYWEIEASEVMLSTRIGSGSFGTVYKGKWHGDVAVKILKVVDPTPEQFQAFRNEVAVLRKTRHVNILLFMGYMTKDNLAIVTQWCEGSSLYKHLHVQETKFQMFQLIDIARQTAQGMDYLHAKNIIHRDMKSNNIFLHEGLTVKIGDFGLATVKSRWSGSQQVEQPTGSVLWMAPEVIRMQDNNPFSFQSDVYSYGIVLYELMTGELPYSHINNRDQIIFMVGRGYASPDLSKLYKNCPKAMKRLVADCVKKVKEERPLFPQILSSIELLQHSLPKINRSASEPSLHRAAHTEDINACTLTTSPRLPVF
Ribosomal protein S6 kinase alpha-5 (Homo sapiens), sequence (O75582 whole entry, looked up, the tested form may be a part): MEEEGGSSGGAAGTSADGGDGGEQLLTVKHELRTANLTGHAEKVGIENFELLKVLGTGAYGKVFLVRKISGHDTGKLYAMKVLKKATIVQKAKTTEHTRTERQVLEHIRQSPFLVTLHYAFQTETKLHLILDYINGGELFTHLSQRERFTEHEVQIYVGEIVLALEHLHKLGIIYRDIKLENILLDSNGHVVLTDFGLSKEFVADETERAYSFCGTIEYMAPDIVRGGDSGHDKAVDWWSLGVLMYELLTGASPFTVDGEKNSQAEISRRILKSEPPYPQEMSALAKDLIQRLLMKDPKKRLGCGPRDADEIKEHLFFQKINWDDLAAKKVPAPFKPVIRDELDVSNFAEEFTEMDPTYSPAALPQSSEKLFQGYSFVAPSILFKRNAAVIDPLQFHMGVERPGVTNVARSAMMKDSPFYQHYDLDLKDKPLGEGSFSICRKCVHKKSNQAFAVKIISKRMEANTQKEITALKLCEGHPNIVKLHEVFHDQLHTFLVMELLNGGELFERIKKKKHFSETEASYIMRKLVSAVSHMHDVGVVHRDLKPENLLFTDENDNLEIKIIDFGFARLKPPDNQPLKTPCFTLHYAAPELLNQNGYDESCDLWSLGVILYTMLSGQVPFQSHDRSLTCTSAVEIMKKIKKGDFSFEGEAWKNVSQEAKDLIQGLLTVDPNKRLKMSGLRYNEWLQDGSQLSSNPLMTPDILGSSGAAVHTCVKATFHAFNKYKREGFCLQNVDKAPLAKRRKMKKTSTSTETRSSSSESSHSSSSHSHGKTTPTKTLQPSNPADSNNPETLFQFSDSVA
Cyclin-dependent kinase 7 (Homo sapiens), sequence (P50613 whole entry, the tested form may be a part): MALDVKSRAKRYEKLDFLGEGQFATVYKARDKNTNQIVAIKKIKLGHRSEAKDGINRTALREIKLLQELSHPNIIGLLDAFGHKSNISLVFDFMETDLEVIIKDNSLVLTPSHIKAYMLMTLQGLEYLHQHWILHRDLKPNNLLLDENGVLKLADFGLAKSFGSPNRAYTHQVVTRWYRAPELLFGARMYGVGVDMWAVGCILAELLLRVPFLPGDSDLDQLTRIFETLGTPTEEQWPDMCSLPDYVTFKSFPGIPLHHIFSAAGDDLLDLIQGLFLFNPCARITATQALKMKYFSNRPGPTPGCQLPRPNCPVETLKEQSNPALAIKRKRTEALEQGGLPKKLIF
Hormonally up-regulated neu tumor-associated kinase (Homo sapiens), sequence (P57058 whole entry, the tested form may be a part): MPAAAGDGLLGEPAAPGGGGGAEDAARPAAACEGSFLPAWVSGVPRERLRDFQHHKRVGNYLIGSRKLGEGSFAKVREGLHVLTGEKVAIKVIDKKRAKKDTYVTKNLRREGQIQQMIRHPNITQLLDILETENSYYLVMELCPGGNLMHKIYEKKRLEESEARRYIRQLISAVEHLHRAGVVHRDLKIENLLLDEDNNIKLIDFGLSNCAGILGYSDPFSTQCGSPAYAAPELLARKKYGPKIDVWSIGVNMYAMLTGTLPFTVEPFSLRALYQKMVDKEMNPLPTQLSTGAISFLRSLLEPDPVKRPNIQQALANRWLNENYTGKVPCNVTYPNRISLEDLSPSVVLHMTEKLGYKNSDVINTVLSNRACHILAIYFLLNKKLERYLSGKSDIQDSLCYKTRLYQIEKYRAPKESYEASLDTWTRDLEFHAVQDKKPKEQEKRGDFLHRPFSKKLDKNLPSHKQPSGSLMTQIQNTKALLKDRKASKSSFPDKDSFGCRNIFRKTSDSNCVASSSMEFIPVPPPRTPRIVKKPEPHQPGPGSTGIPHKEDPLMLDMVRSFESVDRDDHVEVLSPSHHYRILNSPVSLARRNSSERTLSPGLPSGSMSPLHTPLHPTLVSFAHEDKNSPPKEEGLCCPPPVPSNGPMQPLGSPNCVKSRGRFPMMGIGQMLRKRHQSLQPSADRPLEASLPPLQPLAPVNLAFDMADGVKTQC
Activin receptor type-1 (Homo sapiens), sequence (Q04771 whole entry, the tested form may be a part): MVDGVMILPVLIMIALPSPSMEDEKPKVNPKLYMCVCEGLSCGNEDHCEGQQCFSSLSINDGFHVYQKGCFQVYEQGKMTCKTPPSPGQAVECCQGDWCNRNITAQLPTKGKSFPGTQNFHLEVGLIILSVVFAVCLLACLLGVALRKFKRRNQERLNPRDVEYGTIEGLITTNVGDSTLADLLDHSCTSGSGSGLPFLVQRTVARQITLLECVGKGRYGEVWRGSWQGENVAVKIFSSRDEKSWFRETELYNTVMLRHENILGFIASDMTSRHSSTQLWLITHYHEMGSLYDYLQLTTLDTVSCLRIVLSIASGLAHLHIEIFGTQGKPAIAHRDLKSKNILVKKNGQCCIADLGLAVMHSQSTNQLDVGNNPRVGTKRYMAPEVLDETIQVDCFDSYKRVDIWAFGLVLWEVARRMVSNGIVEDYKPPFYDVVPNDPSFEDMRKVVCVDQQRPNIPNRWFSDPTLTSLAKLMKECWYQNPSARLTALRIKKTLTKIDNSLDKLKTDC

A word on the half-life: it is the time in which the quantity being followed falls by half. Read a high half-life as slow loss. The term Tmax denotes the time at which the peak concentration occurs. `Cc1ccc(NC(=O)c2ccc(CN(CCN(C)C)C(=O)c3cccnc3)cc2)cc1Nc1nccc(-c2cccnc2)n1`: the Activity in [1] was 99%; in data set [2], 87%; in [3], 91%; in data set [4], 92%; in [5] it was 90%; in data set [6] it was 100%. Also, the Activity in data set [7] came to 100%; in data set [8], 95%; in [9], 90%; in data set [10], 96%; in data set [11], 100%; in data set [12], 82%. Moreover, the Activity was 99% in data set [13]; 100% in data set [14]; 86% in data set [15]; 85% in data set [16]; “Dose-dependent effect” in data set [21]. In addition, the Ratio IC50 in [17] turned out to be 46. Further, the half-life in [18] is 2.05 h. Moreover, the Tmax in data set [19] is 1.02 min. For the same compound, in data set [20], the inhibition in vivo at 25 mg/kg/day amounted to 71.5%.
